In article PMC9245008 (ACS chemical biology, 2022):

Experiments:
[1] = biological target: T1, ULK2 (Homo sapiens, UniProt Q8IYT8); assay: Dose–response of top 10 kinase hits; type: biochemical; details: read-out: IC50 ULK2, n = 2
T1 sequence (Q8IYT8 1-1036): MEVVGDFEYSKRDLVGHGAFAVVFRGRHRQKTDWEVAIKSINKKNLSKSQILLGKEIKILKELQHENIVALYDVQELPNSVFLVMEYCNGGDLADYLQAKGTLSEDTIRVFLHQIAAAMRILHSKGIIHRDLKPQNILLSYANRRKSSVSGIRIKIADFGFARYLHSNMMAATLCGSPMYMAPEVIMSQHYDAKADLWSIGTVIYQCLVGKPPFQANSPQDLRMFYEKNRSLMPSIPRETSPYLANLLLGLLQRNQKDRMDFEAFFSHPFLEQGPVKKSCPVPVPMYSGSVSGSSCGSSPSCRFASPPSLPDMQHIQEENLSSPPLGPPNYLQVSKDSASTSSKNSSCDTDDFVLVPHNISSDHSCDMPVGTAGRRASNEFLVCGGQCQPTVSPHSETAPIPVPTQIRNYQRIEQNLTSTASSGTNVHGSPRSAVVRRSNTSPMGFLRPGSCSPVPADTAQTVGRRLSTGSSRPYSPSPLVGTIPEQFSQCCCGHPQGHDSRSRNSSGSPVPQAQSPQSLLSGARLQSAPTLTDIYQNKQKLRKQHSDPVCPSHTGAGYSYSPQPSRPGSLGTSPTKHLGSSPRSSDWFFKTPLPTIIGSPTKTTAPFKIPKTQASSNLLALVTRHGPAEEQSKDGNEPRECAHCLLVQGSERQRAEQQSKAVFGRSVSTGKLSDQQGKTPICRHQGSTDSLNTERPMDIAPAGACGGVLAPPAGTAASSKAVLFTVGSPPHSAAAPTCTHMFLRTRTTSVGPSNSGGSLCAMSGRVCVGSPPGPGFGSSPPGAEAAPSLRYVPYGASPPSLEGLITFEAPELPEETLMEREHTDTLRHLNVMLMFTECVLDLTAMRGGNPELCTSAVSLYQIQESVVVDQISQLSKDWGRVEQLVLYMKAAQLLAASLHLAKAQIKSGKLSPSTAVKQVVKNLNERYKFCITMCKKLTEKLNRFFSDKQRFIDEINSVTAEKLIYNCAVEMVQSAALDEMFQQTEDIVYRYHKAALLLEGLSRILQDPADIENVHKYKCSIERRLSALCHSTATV

[2] = biological target: CSNK1G2 (Homo sapiens, UniProt P78368); assay: Dose–response of top 10 kinase hits; type: biochemical; details: read-out: IC50 CSNK1G2, n = 2
Sequence of CSNK1G2 (P78368 whole entry): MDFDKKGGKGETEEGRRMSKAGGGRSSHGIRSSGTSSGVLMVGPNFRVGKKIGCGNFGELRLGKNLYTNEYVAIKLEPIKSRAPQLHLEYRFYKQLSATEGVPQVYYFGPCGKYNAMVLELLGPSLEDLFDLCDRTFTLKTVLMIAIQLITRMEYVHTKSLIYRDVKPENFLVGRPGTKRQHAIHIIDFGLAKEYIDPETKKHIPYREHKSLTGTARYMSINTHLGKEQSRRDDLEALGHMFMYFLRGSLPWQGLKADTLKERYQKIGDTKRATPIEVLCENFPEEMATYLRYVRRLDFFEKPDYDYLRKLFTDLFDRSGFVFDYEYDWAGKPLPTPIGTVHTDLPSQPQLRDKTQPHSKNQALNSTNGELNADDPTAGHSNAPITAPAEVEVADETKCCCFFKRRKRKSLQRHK

[3] = Bioavailability in adult CD-1 mice; type: in vivo
[4] = biological target: CAMKKβ−1 (Homo sapiens, UniProt Q96RR4); assay: Dose–response of top 10 kinase hits; type: biochemical; details: read-out: IC50 CAMKKβ−1, n = 2
Sequence of CAMKKβ−1 (Q96RR4 whole entry): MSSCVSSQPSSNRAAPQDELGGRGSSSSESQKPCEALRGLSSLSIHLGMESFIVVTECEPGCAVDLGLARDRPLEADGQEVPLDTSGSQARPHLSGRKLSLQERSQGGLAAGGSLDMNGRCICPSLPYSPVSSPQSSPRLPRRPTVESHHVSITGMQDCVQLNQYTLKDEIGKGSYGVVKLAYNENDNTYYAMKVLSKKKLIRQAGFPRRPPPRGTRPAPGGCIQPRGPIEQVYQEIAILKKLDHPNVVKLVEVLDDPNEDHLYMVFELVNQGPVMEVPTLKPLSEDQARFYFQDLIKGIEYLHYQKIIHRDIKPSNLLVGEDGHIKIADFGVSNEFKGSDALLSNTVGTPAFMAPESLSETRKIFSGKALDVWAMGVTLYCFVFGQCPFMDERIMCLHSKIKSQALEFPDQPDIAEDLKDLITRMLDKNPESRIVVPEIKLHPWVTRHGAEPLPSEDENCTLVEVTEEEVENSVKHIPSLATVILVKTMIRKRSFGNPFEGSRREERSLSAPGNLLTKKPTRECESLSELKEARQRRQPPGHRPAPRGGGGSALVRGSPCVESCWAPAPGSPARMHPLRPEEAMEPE

[5] = test system: IL-1β expression in THP-1 cells; assay: Cytokine dose–response curves in THP-1 cells; type: cell-based, human; details: read-out: IC50 IL-1β expression; LPS-stimulated THP-1, 24 h
In short: (§1)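 THP-1 cells differentiated with PMA (100 nM) for up to 72 h, then rested 24 h in PMA-free RPMI. Pretreated with test compound (3.2 nM–32 μM) or DMSO vehicle, then stimulated with LPS (10 ng/mL). After 24 h, TNF, IL-6 and IL-1β in supernatant measured by Luminex and expressed as percent of vehicle control; n = 3.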

[6] = test system: TNF expression in THP-1 cells; assay: Cytokine dose–response curves in THP-1 cells; type: cell-based, human; details: read-out: IC50 TNF expression; LPS-stimulated THP-1, 24 h
In short: as §1

[7] = biological target: T2, GCK (Homo sapiens, UniProt Q12851); assay: Dose–response of top 10 kinase hits; type: biochemical
T2 sequence (Q12851 1-820): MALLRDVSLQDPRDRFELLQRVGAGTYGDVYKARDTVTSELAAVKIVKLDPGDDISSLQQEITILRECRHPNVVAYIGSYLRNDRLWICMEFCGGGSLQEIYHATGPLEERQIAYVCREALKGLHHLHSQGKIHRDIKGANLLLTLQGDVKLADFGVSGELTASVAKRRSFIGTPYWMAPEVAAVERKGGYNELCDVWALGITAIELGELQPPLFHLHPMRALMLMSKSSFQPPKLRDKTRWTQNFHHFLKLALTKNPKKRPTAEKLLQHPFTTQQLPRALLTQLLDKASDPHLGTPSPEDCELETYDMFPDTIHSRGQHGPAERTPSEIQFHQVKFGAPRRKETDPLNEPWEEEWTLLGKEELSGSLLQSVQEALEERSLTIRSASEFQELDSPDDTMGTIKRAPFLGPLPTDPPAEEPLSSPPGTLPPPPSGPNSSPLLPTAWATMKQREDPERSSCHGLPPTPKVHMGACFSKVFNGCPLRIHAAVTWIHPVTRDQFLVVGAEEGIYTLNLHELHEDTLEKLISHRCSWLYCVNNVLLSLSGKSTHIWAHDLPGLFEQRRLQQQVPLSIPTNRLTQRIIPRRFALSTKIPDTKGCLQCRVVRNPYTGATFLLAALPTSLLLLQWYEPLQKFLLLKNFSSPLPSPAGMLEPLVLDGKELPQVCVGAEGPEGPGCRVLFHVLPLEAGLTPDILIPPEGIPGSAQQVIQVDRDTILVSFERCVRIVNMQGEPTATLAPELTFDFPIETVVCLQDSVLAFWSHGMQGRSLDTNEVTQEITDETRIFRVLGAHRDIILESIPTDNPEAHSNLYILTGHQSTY

[8] = biological target: IRAK1 (Homo sapiens, UniProt P51617); assay: Dose–response of top 10 kinase hits; type: biochemical; details: read-out: IC50 IRAK1, n = 2
Sequence of IRAK1 (P51617 whole entry): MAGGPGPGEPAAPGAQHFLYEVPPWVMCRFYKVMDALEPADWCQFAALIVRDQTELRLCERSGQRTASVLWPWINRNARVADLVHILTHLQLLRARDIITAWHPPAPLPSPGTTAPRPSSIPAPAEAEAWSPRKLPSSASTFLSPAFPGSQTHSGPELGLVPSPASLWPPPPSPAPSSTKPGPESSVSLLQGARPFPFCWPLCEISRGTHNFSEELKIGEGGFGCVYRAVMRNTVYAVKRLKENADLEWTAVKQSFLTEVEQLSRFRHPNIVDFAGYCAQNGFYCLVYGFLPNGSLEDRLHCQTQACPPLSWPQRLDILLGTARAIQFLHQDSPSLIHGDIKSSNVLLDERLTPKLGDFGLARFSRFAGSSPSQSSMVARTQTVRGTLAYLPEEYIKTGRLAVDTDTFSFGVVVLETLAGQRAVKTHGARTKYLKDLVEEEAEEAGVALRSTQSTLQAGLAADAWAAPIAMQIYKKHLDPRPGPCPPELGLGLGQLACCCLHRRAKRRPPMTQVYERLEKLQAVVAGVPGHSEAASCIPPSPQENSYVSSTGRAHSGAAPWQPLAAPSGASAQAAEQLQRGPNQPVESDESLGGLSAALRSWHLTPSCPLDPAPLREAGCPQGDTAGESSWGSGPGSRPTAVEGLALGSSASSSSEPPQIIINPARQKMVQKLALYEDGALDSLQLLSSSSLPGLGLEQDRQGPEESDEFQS

[9] = oral administration, normal mice

For `CCCn1c(NC(=O)c2cccc(C(N)=O)c2)nc2ccc(CN3CCCCC3)cc21` [HS-276], which IC50 [1] is on record?
The IC50 was 63 nM.

What about the IC50 [2] of the same compound?
Its IC50 is 809 nM.

What about the AUC0-last ([3]; mouse, IV, 30 mg/kg) of the same compound?
The AUC0-last was 7960.0 ng·h/mL.

What about the Cmax ([3]; mouse, IV, 30 mg/kg) of the same compound?
Its Cmax is 11,162 ng/ml.

What about the Tmax ([3]; mouse, IV, 30 mg/kg) of the same compound?
The Tmax was 0.08 h.

What about the half-life ([3]; mouse, IV, 30 mg/kg) of the same compound?
Its half-life is 1.24 h.

What about the “%F” value ([3]; mouse, PO, 30 mg/kg) of the same compound?
The value was 98.1%.

And the AUC0-last ([3]; mouse, PO, 30 mg/kg)?
The AUC0-last was 7812 ng·h/mL.

And the Cmax ([3]; mouse, PO, 30 mg/kg)?
Its Cmax is 3682 ng/mL.

And the Tmax ([3]; mouse, PO, 30 mg/kg)?
The Tmax was 1 h.

And the half-life ([3]; mouse, PO, 30 mg/kg)?
Its half-life is 1.41 h.

And the bioavailability [3, 9]?
The bioavailability was over 95%.

What about the plasma levels [3, 9] of the same compound?
The plasma levels was “μM plasma levels”.

What about the IC50 [4] of the same compound?
The IC50 was 1280 nM.

What about the IC50 [5] of the same compound?
Its IC50 is 234 nM.

What about the IC50 [6] of the same compound?
The IC50 was 138 nM.

And the “TAK1 more potently inhibited than GCK” value ([7]; from dose–response IC50 values)?
The value was 4.1 fold.

And the IC50 ([7]; read-out: IC50 GCK, dose–response, n = 2)?
Its IC50 is 33 nM.

What about the IC50 [8] of the same compound?
The IC50 was 264 nM.
